Published values pooled from the literature.
Lines come from different studies, so protocols differ.
Target: Muscle, skeletal receptor tyrosine-protein kinase (MUSK, Homo sapiens, UniProt O15146)
Sequence (O15146 24-869, as in one of the studies): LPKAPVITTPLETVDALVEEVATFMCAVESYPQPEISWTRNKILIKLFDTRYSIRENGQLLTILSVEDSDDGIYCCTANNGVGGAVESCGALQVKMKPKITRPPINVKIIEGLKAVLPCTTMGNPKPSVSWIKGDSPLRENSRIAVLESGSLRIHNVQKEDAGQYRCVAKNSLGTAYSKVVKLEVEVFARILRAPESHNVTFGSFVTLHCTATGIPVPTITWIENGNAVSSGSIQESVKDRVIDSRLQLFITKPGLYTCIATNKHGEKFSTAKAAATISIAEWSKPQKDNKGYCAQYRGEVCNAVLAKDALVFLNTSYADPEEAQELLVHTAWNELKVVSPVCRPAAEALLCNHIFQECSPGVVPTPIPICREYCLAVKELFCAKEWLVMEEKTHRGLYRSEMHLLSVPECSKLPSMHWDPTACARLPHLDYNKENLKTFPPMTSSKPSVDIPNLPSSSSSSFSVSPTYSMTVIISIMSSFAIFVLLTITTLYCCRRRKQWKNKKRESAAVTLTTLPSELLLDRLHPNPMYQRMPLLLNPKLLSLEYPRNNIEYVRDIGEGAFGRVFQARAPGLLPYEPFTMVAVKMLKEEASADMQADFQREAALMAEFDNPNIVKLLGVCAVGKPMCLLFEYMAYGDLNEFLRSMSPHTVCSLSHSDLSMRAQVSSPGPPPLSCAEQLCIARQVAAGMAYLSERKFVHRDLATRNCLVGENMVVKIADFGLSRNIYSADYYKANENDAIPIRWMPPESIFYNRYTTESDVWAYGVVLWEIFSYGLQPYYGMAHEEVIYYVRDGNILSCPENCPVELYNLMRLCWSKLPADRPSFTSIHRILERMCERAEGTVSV

CCCCC(=O)Nc1ccc(-c2ccc3ncn(CCC)c(=O)c3c2)cn1
remaining binding (binding; competition with immobilised ligand; 0.5 µM): 93%

C=CC(=O)N1CCC([C@@H]2CCNc3c(C(N)=O)c(-c4ccc(Oc5ccccc5)cc4)nn32)CC1
inhibition (enzyme activity; inhibitor; 1 µM): 16%

CN1CCN(C(=O)c2ccc(NC(=O)Nc3ccc(N(C)c4ccnc(Nc5ccc(CS(C)(=O)=O)cc5)n4)cc3)cc2)CC1
remaining binding (binding; competition with immobilised ligand; 1 µM): 11%

CO[C@@H]1[C@H](N(C)C(=O)c2ccccc2)C[C@H]2O[C@]1(C)n1c3ccccc3c3c4c(c5c6ccccc6n2c5c31)C(=O)NC4
inhibition (enzyme activity; inhibitor; 1 µM): 0%

C1=C/COCc2cc(ccc2OCCN2CCCC2)Nc2nccc(n2)-c2cccc(c2)COC/1
remaining binding (binding; 0.1 µM): 89%

Cc1ccc(NC(=O)c2ccnc(C(F)(F)F)c2)cc1-c1cc(OCCO)nc(N2CCOCC2)c1
remaining binding (binding; competition with immobilised ligand; 1 µM): 91%

C#Cc1cc(-c2cc(Nc3nc(N[C@@H](C)c4ccc(F)cn4)ncc3Cl)n[nH]2)ccc1C=O
inhibition (enzyme activity; inhibitor; 0.2 µM): 100%

CC(C)S(=O)(=O)c1ccc2nccc(Nc3ccc4sc(C5CCCC5)nc4c3)c2c1
activity vs control (enzyme activity; inhibitor; 1 µM): 101%
